core dimer inh: blocks dimerization of HCV core protein. inhibition, % at 5 µM. TR-FRET GST/Flag-core106 dimerization, 1536-well. 0.33% of 300,000 active;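 active = inhibition above the mean of all tested compounds plus 3 SD, set per screening campaign, cut at about 45% in these data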
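System: GST-tagged and Flag-tagged HCV core protein residues 1-106 / Input: core106 proteins, GST 13.5 nM and Flag 17 nM / Buffer or medium: KF-containing HEPES buffer, pH 7.45, DTT, CHAPS, BSA / Probe or stimulus: Eu-anti-GST and XL665-anti-Flag labelled anti-tag antibodies / Schedule: 4 h, 22.5 °C incubation / Technique: TR-FRET 671 and 617 nm emission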
GRK2 inh: blocks RNA aptamer binding to human GRK2; bead flow cytometry, FAM-aptamer displacement from GRK2; inhibition of aptamer binding, % at 10 µM; 0.59% of 330,000 active; AID 488847;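 active = inhibition of aptamer binding above 40%, roughly 3 SD of noise, on plates passing a quality check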;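 note: median bead fluorescence of bound FAM aptamer so fluorescent compounds give negative values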
GPR7 antag: blocks human GPR7 receptor signaling | inhibition, % at 4.4 µM | P48145 | 1.1% of 290,000 active | GPR7-expressing cells, fluorescence antagonist assay; in the data active = inhibition above about 16%, passing the limit was not always enough;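 note: cells stimulated with the agonist NPW; 0% = agonist with vehicle and 100% = vehicle without agonist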
Target sequence (P48145 whole entry, looked up): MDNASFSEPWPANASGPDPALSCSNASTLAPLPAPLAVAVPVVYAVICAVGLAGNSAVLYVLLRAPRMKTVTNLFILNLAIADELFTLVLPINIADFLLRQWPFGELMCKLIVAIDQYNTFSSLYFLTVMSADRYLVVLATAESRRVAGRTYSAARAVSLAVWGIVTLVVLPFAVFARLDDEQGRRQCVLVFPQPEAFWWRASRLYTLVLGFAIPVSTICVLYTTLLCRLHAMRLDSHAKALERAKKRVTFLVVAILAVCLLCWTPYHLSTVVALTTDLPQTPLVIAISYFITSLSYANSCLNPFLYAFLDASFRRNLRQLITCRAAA
DNA FID counter: displaces DNA intercalator in HCV helicase counter-screen. AID 1845. DNA fluorescent intercalator displacement, fluorescence. inhibition, % at 7.9 µM. 0.17% of 290,000 active; in the data active = inhibition above about 37%;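 note: 0% = vehicle and 100% = reference compound; higher means more ethidium bromide displaced from hairpin DNA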
DAGLB inhibitor: blocks human DAGLB lipase activity; inhibition, % at 5.17 µM; 0.059% of 340,000 active; AID 504411; Q8NCG7; HEK293T DAGLB membrane lysate, EnzChek fluorogenic substrate; in the data active = inhibition above about 34%;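 note: 0% = enzyme with vehicle and 100% = wells lacking enzyme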
HCV NS3 hel inh: blocks Hepatitis C virus NS3 helicase unwinding | NS3 helicase DNA unwinding, Cy5 molecular beacon fluorescence | inhibition, % at 10.9 µM | 0.56% of 290,000 active | AID 1800;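 active = inhibition above the mean of all tested compounds plus 3 SD, set per campaign, cut at about 35% in these data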;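 note: 0% = DMSO wells and 100% = thioflavine S control wells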
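Control set: DMSO versus 110 µM thioflavine S; Material: NS3 helicase fragment of HCV; Measured by: Cy5 fluorescence at 0 and 60 min, beacon hairpin quenching; Read-out basis: percent inhibition from t60/t0 fluorescence ratio; Times: reaction time 60 min, 25 °C; Repeats: single replicate; Compound dosing: single dose, 10.9 µM nominal final, DMSO 0.8% final.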
GRK2 CP1: human GRK2 inhibition confirmation, cherry pick 1; 4% of 2,000 active; AID 504451; bead-bound GRK2, FAM-aptamer displacement, flow cytometry; shares compounds with GRK2 inh; aptamer displacement, % at 10 µM;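 active = aptamer displacement above 40%, near three times the noise of non-fluorescent compounds, on plates passing quality checks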;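 note: negative values mostly reflect intrinsic compound fluorescence rather than true enhancement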
FAM quench CP1: quenches fluorescent RNA aptamer, GRK2 hit artifact; AID 504580; Carboxyfluorescein RNA aptamer on beads, flow cytometry quenching; hits give low values; 2,000 tested, under 10 active; shares compounds with GRK2 inh; fluorescence response (% of DMSO), % at 10 µM;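 active = compounds that quench the bead-bound fluorescent RNA probe, cutting fluorescence to under half of the solvent control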;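 note: counterscreen run without GRK2 so only probe quenching by compound is measured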
GRK2 CP2: human GRK2 inhibition confirmation, cherry pick 2; AID 504782; bead-bound GRK2, FAM-aptamer displacement, flow cytometry; shares compounds with GRK2 inh; inhibition of aptamer binding, % at 10 µM; 360 tested, under 10 active;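 active = inhibition of aptamer binding above 40%, about triple the noise seen with nonglowing compounds, on plates passing quality control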;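 note: negative values mostly come from compounds that fluoresce themselves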
FAM quench CP2: counter-screen for GRK2 binding hits: quenchers of fluorescent RNA aptamer. fluorescence response vs DMSO, % at 10 µM. carboxyfluorescein RNA aptamer beads, flow cytometry quenching; hits give low values. 360 tested, under 10 active. shares compounds with GRK2 inh;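 active = response vs DMSO under 50%, meaning signal dropped by over half, treated as fluorescence quencher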;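 note: labelled aptamer on streptavidin beads without GRK2 as a quench counter-screen; 100% = bead fluorescence of DMSO wells and lower means quenching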
Starred values were filed as active, the others as inactive; x = not tested or not shown. Hits are enriched below; roughly 2.2% of the tested compounds scored in any of these assays.

SMILES	core dimer inh	GRK2 inh	GPR7 antag	DNA FID counter	DAGLB inhibitor	HCV NS3 hel inh	GRK2 CP1	FAM quench CP1	others
O=S(=O)(c1ccc(F)cc1)N1CCN(CC(O)COCC2CCCO2)CC1 (centres undefined)	x	x	x	x	1	x	x	x
O=C(NCC1CCN(Cc2cccc(Cl)c2)CC1)C1CCCN(c2ncnc3c2nc2n3CCCCC2)C1 (centres undefined)	-1	0	-11	7	-3	-30	-6	100
O=C1CCCN1CCCNc1ccc2nnc(CCC(=O)N3CCN(c4ccccc4)CC3)n2n1	0	2	-5	-41	0	0	x	x
CN1CCn2cnc(C(=O)N[C@@H](Cc3ccccc3)C(=O)OC(C)(C)C)c2C1=O	x	x	x	x	2	x	x	x
CC(=O)Oc1ccc2c(=O)c(-c3ccccc3)coc2c1	0	38	0	-8	-2	8	1	93
COc1ccc(NC(=O)c2ccccc2NC(=O)c2ccccc2)cc1	0	41*	8	-9	-2	-4	x	x	GRK2 CP2=-22;FAM quench CP2=97
CC12CCC(c3n[nH]c(=S)nc31)C2(C)C (centres undefined)	-8	73*	13	-8	-2	5	x	x	GRK2 CP2=9;FAM quench CP2=98
COc1ccc(C2=NO[C@@H]3C(=O)N(c4c(C)cccc4C)C(=O)[C@H]23)cc1OC	1	1	-8	-8	-1	-5	x	x	GRK2 CP2=9;FAM quench CP2=100
COc1cc(NC(=O)C2CCCO2)c(C(=O)O)cc1OC (centres undefined)	-2	38	-2	1	0	-2	0	99
CCNc1nc(NCC)n2c(SCC(=O)Nc3ccc(NC(C)=O)cc3)nnc2n1	0	31	x	x	1	x	x	x	GRK2 CP2=0;FAM quench CP2=106
CC(C)=C1C2CCC1C1C(=O)N(c3ccc4c(c3)OCO4)C(=O)C21 (centres undefined)	-6	48*	-9	-6	-3	8	x	x	GRK2 CP2=-42;FAM quench CP2=101
Cc1ccc(CC2(O)CC(C)N(C)CC2C)c(C)c1 (centres undefined)	-2	56*	-3	0	-2	-1	-1	104
COc1ccc2nc(NC(=O)C3CCCN(S(=O)(=O)c4cccc5nonc45)C3)sc2c1 (centres undefined)	30	87*	11	-1	2	-54	0	102
COc1ccc(S(=O)(=O)N2CCN(C(=O)c3cc4c(s3)CCC4)CC2)cc1	x	82*	x	x	0	x	25	109
CC(C)(C)N1C(=O)[C@H]2[C@@H](c3ccc(Br)cc3)N3C(=O)N(c4ccccc4)C(=O)[C@@]3(C)[C@H]2C1=O	8	0	-3	-29	0	-23	x	x
CC1=NN2C(=N)/C(=C\c3ccc(SCc4ccccc4)o3)C(=O)N=C2S1	2	0	-4	-5	2	2	x	x
Cc1cccc(C)c1N1C(=O)[C@@H]2C(c3ccccc3Cl)=NO[C@@H]2C1=O	1	0	-2	-11	-5	-1	x	x	GRK2 CP2=3;FAM quench CP2=100
Oc1[nH]c2ccccc2c1N=Nc1ccccn1	x	x	x	x	1	x	x	x
O=C(C1CCC(=O)N1Cc1cccs1)N1CCOCC1 (centres undefined)	-3	1	-10	-2	1	-4	x	x
COc1ccc(C2=NNC(=O)C2(C)Br)cc1 (centres undefined)	x	x	x	x	-1	x	x	x
CNC(=O)c1c(NC(=O)CCS(=O)(=O)c2ccc(C)cc2)sc2c1CCN(C(=O)OC)C2	0	0	x	x	1	x	x	x	GRK2 CP2=12;FAM quench CP2=98
Cc1cccc(NC(=O)CSCC(=O)OCc2ccccn2)c1	-5	3	x	x	-2	x	x	x
O=C(Nc1ccc(CN2CCOCC2)cc1)c1ccc(Cl)cc1	3	4	-9	2	2	-4	x	x
Cc1nn(C)c(C)c1S(=O)(=O)N1CCCC(C(=O)N2CCN(c3ccccc3)CC2)C1 (centres undefined)	-6	82*	6	-36	3	5	-1	99
CCCc1nnc(NS(=O)(=O)c2ccccc2)s1	1	0	-12	-7	-2	-8	x	x
SMILES	core dimer inh	GRK2 inh	GPR7 antag	DNA FID counter	DAGLB inhibitor	HCV NS3 hel inh	GRK2 CP1	FAM quench CP1	others
CN=c1scc(-c2ccccc2F)n1/N=C/c1ccc(O)c(O)c1O	x	x	-11	-18	7	23	x	x
COc1ccc(OCc2cc(C(=O)N(C)C(C)c3ccon3)no2)c(Cl)c1 (centres undefined)	7	0	-5	-35	-1	-9	x	x
CCOC(=O)c1cccc(NC(=O)CNC(=O)C2CCCCC2)c1	6	54*	-18	-9	-1	16	-1	97
CNC(=O)c1ccc(NC(=O)CC2SC(N3CCCC3)=NC2=O)cc1 (centres undefined)	x	7	x	x	1	x	x	x
CC[C@H](C)/C=C/C1=CC2=C(Cl)C(=O)[C@@]3(C)OC(=O)C(C(=O)[C@H](C)[C@@H](C)O)=C3C2=CO1	-2	69*	x	x	31	x	3	104
S=C1NC2=C(CCC/C2=C\c2ccccc2)C(c2ccccc2)N1 (centres undefined)	16	1	5	-10	1	-11	x	x
COc1ccc(CCNC(=O)C2CCN(S(=O)(=O)c3cccc4cccnc34)CC2)cc1OC	-11	4	-10	-46	1	19	x	x
O=C(Nc1cccc2ccccc12)c1ccccc1	-5	0	-5	-3	-1	1	x	x
NC(=O)c1ccc(Nc2nnc(-c3ccc(O)cc3)c3ccccc23)cc1	0	2	12	-20	1	5	x	x
Cc1cc(C)c2sc(NC(=O)c3ccc(N4C(=O)CCC4=O)cc3)nc2c1	16	2	1	-7	3	7	x	x
COc1ccc(/C=C2\SC(=S)N(N3C(=O)CCC3=O)C2=O)cc1O	-6	1	-13	-5	4	30	12	60
COc1ccc(CN2CC[C@H]3C=CC[C@@H](C(=O)NCCc4ccccc4)[C@H]3C2=O)cc1OC	-3	5	x	x	1	x	x	x
CCCN(CCC)CCCNC(=S)Nc1ccc2nc(N3CCN(CC)CC3)cc(C)c2c1	1	0	-7	37	-3	-1	x	x
O=C(COc1ccc(Cl)cc1)Nc1cccc(-c2ccc(N3CCOCC3)nn2)c1	5	0	x	x	-2	x	4	100
COc1ccc(C2CC(c3cccs3)=NN2C(=O)c2ccc(Br)o2)cc1 (centres undefined)	9	86*	-13	-4	-2	1	x	x	GRK2 CP2=15;FAM quench CP2=108
COc1cc(/C=C/C(=O)N2CCN(c3ccccn3)CC2)cc(OC)c1OC	-2	0	-5	-42	-2	2	x	x
COc1ccc(S(=O)(=O)N2CCCCCC2)cc1C(=O)N(C)CC(=O)Nc1ccc(Cl)c(Cl)c1	-1	3	x	x	1	x	x	x

Screening results as filed in PubChem.
